In ChEMBL document CHEMBL1759921, “N5-phosphonoacetyl-L-ornithine (PALO): a convenient synthesis and investigation of influence on regulation of amino acid biosynthetic genes in Saccharomyces cerevisiae” (Bioorg Med Chem Lett, 2011):
Active and inactive are the calls of the source. The calls are words filed in the database; no cut-off is given here.

What was measured:
Type in all cases: functional, organism-based
[1] = system: Saccharomyces cerevisiae; assay: Decrease in TAP-tagged CPA1 protein level in Saccharomyces cerevisiae YSC1178-7502950 at 15 uM by Western blotting analysis in presence of arginine relative to control
Method in brief: (§1)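 TAP-tagged strains (BY4741 background, untagged BY4741 as control) were grown from a saturated culture in supplemented minimal medium. At inoculation they received 15 µM PALO in 50 mM potassium phosphate pH 6.8, buffer alone, 1 mg/mL L-arginine, or both. Cells grown at 30 °C and harvested at OD600 0.4–0.6. Extracts were western blotted with anti-TAP antibody, with Coomassie-stained duplicate gels as loading controls. Band intensity was quantified.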

[2] = system: Saccharomyces cerevisiae; assay: Increase in TAP-tagged CPA1 protein level in Saccharomyces cerevisiae YSC1178-7502950 at 15 uM by Western blotting analysis relative to control; method in brief: as §1
[3] = system: Saccharomyces cerevisiae; assay: Decrease in TRP5 mRNA level in Saccharomyces cerevisiae BY4741 at 15 uM by Northern blot analysis in presence of arginine relative to control
Method in brief: (§2)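 BY4741 inoculated from a saturated culture (30 °C, YPD) into minimal medium with leucine, methionine, uracil and histidine. Treatments were added at inoculation: 15 µM PALO in 50 mM potassium phosphate pH 6.8, buffer alone (untreated), 1 mg/mL L-arginine, or both. Cells grown at 30 °C and harvested at mid-log (OD600 0.4–0.6). mRNA measured by quantitative northern blot, normalized to SCR1; mean of three replicates.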

[4] = system: Saccharomyces cerevisiae; assay: Increase in TRP5 mRNA level in Saccharomyces cerevisiae BY4741 at 15 uM by Northern blot analysis relative to control; method in brief: as §2
[5] = system: Saccharomyces cerevisiae; assay: Effect on growth rate in Saccharomyces cerevisiae BY4741
Method in brief: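 Growth followed at 30 °C in nitrogen-limiting medium: 2% dextrose, 1 mM ammonium sulfate, 100 µM potassium phosphate pH 6.8, and 10 µg/mL each of leucine, methionine, uracil and histidine.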

[6] = system: Saccharomyces cerevisiae; assay: Increase in TAP-tagged TRP5 protein level in Saccharomyces cerevisiae YSC1178-7500415 at 15 uM by Western blotting analysis relative to control; method in brief: as §1
[7] = system: Saccharomyces cerevisiae; assay: Decrease in TAP-tagged ARG5,6 protein level in Saccharomyces cerevisiae YSC1178-7500224 at 15 uM by Western blotting analysis in presence of arginine relative to control; method in brief: as §1
[8] = system: Saccharomyces cerevisiae; assay: Increase in CPA1 mRNA level in Saccharomyces cerevisiae BY4741 at 15 uM by Northern blot analysis relative to control; method in brief: as §2
[9] = system: Saccharomyces cerevisiae; assay: Decrease in CPA1 mRNA level in Saccharomyces cerevisiae BY4741 at 15 uM by Northern blot analysis in presence of arginine relative to control; method in brief: as §2
[10] = system: Saccharomyces cerevisiae; assay: Decrease in ARG5,6 mRNA level in Saccharomyces cerevisiae BY4741 at 15 uM by Northern blot analysis in presence of arginine relative to control; method in brief: as §2
[11] = system: Saccharomyces cerevisiae; assay: Increase in TAP-tagged ARG5,6 protein level in Saccharomyces cerevisiae YSC1178-7500224 at 15 uM by Western blotting analysis relative to control; method in brief: as §1
[12] = system: Saccharomyces cerevisiae; assay: Decrease in TAP-tagged TRP5 protein level in Saccharomyces cerevisiae YSC1178-7500415 at 15 uM by Western blotting analysis in presence of arginine relative to control; method in brief: as §1
[13] = system: Saccharomyces cerevisiae; assay: Increase in ARG5,6 mRNA level in Saccharomyces cerevisiae BY4741 at 15 uM by Northern blot analysis relative to control; method in brief: as §2
[14] = system: Saccharomyces cerevisiae; assay: Decrease in TAP-tagged TRP5 protein level in Saccharomyces cerevisiae YSC1178-7500415 at 1 mg/ml by Western blotting analysis relative to control; method in brief: as §1
[15] = system: Saccharomyces cerevisiae; assay: Decrease in CPA1 mRNA level in Saccharomyces cerevisiae BY4741 at 1 mg/ml by Northern blot analysis relative to control; method in brief: as §2
[16] = system: Saccharomyces cerevisiae; assay: Decrease in TAP-tagged ARG5,6 protein level in Saccharomyces cerevisiae YSC1178-7500224 at 1 mg/ml by Western blotting analysis relative to control; method in brief: as §1
[17] = system: Saccharomyces cerevisiae; assay: Decrease in ARG5,6 mRNA level in Saccharomyces cerevisiae BY4741 at 1 mg/ml by Northern blot analysis relative to control; method in brief: as §2
[18] = system: Saccharomyces cerevisiae; assay: Decrease in TAP-tagged CPA1 protein level in Saccharomyces cerevisiae YSC1178-7502950 at 1 mg/ml by Western blotting analysis relative to control; method in brief: as §1
[19] = system: Saccharomyces cerevisiae; assay: Decrease in TRP5 mRNA level in Saccharomyces cerevisiae BY4741 at 1 mg/ml by Northern blot analysis relative to control; method in brief: as §2

Row | Structure (SMILES) | Activity [1] | Activity [2] | Activity [3] | Activity [4] | Activity [5] | Activity [6] | Activity [7] | Activity [8] | Activity [9] | Activity [10] | Activity [11] | Activity [12] | Activity [13] | Activity [14] | Activity [15] | Activity [16] | Activity [17] | Activity [18] | Activity [19]
1 | N[C@@H](CCCNC(=O)CP(=O)(O)O)C(=O)O | Active | inactive | inactive | inactive | inactive | inactive | Active | inactive | Active | Active | inactive | inactive | inactive | – | – | – | – | – | –
2 | N=C(N)NCCC[C@H](N)C(=O)O | – | – | – | – | – | – | – | – | – | – | – | – | – | inactive | Active | Active | Active | Active | inactive
